Test: Toxicity liver stage against HepG2, at 10uM
Format: cell-based
Set-up: test concentration 10 uM, cell line HepG2-A16-CD81EGFP
Conditions: human, HepG2-A16-CD81EGFP cells; read-out: INHIBITION
Method in brief: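 Uninfected HepG2-A16-CD81EGFP cells, 3 × 10^3 per well, 1536-well, plated on prespotted compound at 10 μM final, parasite-free screening media added to match infected plates; puromycin 10 μM positive, DMSO 0.5% negative; run in parallel with 48 h PbLuc assay at 37 °C, 5% CO2; viability by CellTiter-Glo luminescence, normalized to controls.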

Row | SMILES | cytotoxicity at 10 µM [%]
1 | CCNc1nnc(CCn2nc(C)c(Br)c2C)s1 | 2.14
2 | CC(C)CN1CC[C@H](c2nnc(COc3ccc(F)cc3)o2)C1 | -1.81
3 | O=C1N(Cc2cccnc2)C[C@H]2CN(S(=O)(=O)c3ccccc3)CCN12 | 1.08
4 | CC(C)(C)CC(=O)NC[C@H]1OC[C@@H](NCc2ccccn2)[C@@H]1O | -5.28
5 | CN(C)C(=O)c1cc(-c2ccccc2)[nH]n1 | -4.5
6 | CCOC(=O)[C@H]1[C@@H](O)C(=O)N(C)C12CCN(C(=O)CC(C)(C)C)CC2 | -4.1
7 | COCCn1ccc(=O)c(OCC(=O)Nc2ccc(OC)cc2)c1C | 0.955
8 | CC(C)CC1SCC(=O)Nc2c1cnn2C1CCCC1 (stereo not drawn) | -2.17
9 | COc1ccccc1-c1cc(C(=O)Nc2nc[nH]n2)[nH]n1 | -2.2
10 | CCCS(=O)(=O)N1CCN(c2ccc3nnc(CC)n3n2)CC1 | 8.75
11 | CC(=O)N1CCC2(CC1)[C@@H]1CN(C(=O)N(C)C)C[C@@H]1C(=O)N2C | 2.38
12 | CC(C)C(=O)NC1COC2(CCN(C(=O)c3ccc[nH]3)CC2)C1 (stereo not drawn) | 6.15
13 | CN1C(=O)CCCC12CCCN(C(=O)c1ccc3c(c1)OCO3)C2 (stereo not drawn) | 0.758
14 | CC(C)NC(=O)C1CN(Cc2cccs2)Cc2ccnn2C1 (stereo not drawn) | -1.89
15 | Cc1cnc(N2C[C@@H]3[C@@H](C(=O)NCC(C)C)CCS(=O)(=O)[C@@H]3C2)nc1 | -155
16 | Cc1cccc(N2CCCC3(C2)CN(S(C)(=O)=O)CCO3)c1 (stereo not drawn) | 10.2
17 | Cc1ccc(N2CCCc3sc(C(=O)NCc4ccc(C)o4)nc32)nn1 | 4.93
18 | CN(C(=O)Cn1nc(-c2ccc(Cl)cc2)ccc1=O)C1CCS(=O)(=O)C1 (stereo not drawn) | 1.96
19 | O=c1c(S(=O)(=O)N2CCCCC2)cccn1Cc1cccnc1 | -2.56
20 | CCSC1=Nc2c(cnn2-c2ccc(Cl)cc2)C2=NCCCN12 | 8.49
21 | O=C(NCCc1c[nH]cn1)c1ccc2c(c1)C(=O)N(C1CC1)C2=O | 11.7
22 | CN(C)Cc1nn(C)c2c1CCN(S(=O)(=O)c1cccs1)C2 | 4.52

Row | SMILES | cytotoxicity at 10 µM [%]
23 | CCn1cc(-c2cc(C(F)F)nc3sc(C(N)=O)c(N)c23)c(C)n1 | 3.04
24 | COc1ccc(-c2cc(C3(O)CCOC(C)(C)C3)on2)cc1 (stereo not drawn) | -3.12
25 | CCn1cc(S(=O)(=O)N2CCCCCC2c2cc(C)on2)cn1 (stereo not drawn) | 7.43
26 | Cc1cncc(C2CCN(C(=O)c3ccc(-n4cccn4)nc3)CC2)n1 | -0.701
27 | CNc1cc(C)nc(C2CN(Cc3ccc(Cl)cn3)CCO2)c1 (stereo not drawn) | -26.2
28 | CN1CCCCC[C@@H]2[C@@H]1[C@H](c1ccccc1)CN2C(=O)c1ccccn1 | -24.5
29 | COC(=O)c1ccc(C(=O)N2CCc3c(ncn3C3CC3)C2)cc1 | -3.34
30 | O=C(Nc1cccc(F)c1)N1CCC(CO)(Nc2ccccc2)CC1 | -5.04
31 | CC(C)(C)OC(=O)NCC1CCN(C(=O)c2cc(Cl)c[nH]2)CC1 | -3.26
32 | NC(=O)C(NCCc1ccc(Cl)s1)c1ccccc1 (stereo not drawn) | 6.13
33 | Cc1cc(C)n2c(CNCCNc3ccccc3)cnc2n1 | -144
34 | CC(C)CN(CC(F)(F)F)S(=O)(=O)c1cc(C(N)=O)n(C)c1 | -3.22
35 | COCCNS(=O)(=O)c1c(C)sc2ccccc12 | 1.11
36 | CCOC(=O)C1(NCC(=O)Nc2cc(C)ccc2OC)CCCC1 | 6.9
37 | CCc1noc(C(C)N(C)Cc2ccc(OC)c(OC)c2)n1 (stereo not drawn) | -7.13
38 | CC1CN(C)c2ccccc2CN1C(=O)c1cc(C#N)cn1C (stereo not drawn) | 14.6
39 | CCCC(=O)N1CCC(Nc2ncc(Br)cn2)CC1 | -8.69
40 | O=C(Nc1cccnc1-n1cncn1)N(C1CCCC1)C1CC1 | -10.9
41 | O=C(CCn1ccc2ccccc21)N1CCC(Nc2cccnn2)CC1 | 3.79
42 | Cc1cc2c(cc1C)OC(C(=O)NCCNC(=O)C1CCCC1)C2 (stereo not drawn) | 7.71
43 | COc1ncccc1CNC(=O)C1=NN(c2ccccc2)C(=O)CN1 | 2.54
44 | CCOC1CCN(C(=O)c2cc(-c3ccc(Cl)cc3)on2)CC1 | -5.08

Row | SMILES | cytotoxicity at 10 µM [%]
45 | O=C(NCC1CC1)C1CSCN1S(=O)(=O)c1ccccc1 (stereo not drawn) | -4.43
46 | Cc1cccc(C)c1OCC(=O)Nc1cccn(C)c1=O | 4.08
47 | O=C(Cc1cc2c(cc1Br)OCCO2)NC1CCS(=O)(=O)C1 (stereo not drawn) | 10.1
48 | O=C(c1nccc2ccccc12)N(Cc1ccco1)CC1CCCO1 (stereo not drawn) | -6.25
49 | O=c1ccn(Cc2nc(-c3ccccc3F)cs2)c(=O)[nH]1 | -1.2
50 | Cc1csc(N2CCCN(C(=O)c3ccsc3)CC2)n1 | 5.28
51 | C=C(C)CN1CCC(Nc2nc(C)ns2)CC1 | -8.39
52 | CC(C)Cc1ncc(CNc2cnccc2CO)s1 | -6.53
53 | CC(C)C(=O)N(C)Cc1nnc2n1CCCCC2 | -8.2
54 | CC(C)OCCCNC(=O)NC(C)c1ccc(-n2cncn2)cc1 (stereo not drawn) | -5.32
55 | CN(CCn1cnnc1)S(=O)(=O)c1ccc(C(F)(F)F)nc1 | 6.71
56 | CC(CO)(NC(=O)NCCc1ccc(Br)s1)C1CC1 (stereo not drawn) | -2.43
57 | CC(C)N(Cc1cccnc1)C(=O)CCSc1ccc(C#N)cc1 | 27.1
58 | COCCNC(=O)Nc1ccc(-c2nc(C(C)C)no2)cc1 | 0.0793
59 | CC(CS(C)(=O)=O)N(C(=O)CCc1cccc(F)c1)C1CC1 (stereo not drawn) | -6.77
60 | CCCNC(=O)CN1CCOC(c2ccc(Br)cc2)C1 (stereo not drawn) | -2.56
61 | CCCC(NC(=O)c1ccc(OC)cc1F)c1nnn[nH]1 (stereo not drawn) | -7.61
62 | CN(CCC(F)(F)F)C(=O)C1CCCN1C(=O)OC(C)(C)C (stereo not drawn) | -0.653
63 | O=C(C1CC(F)(F)C1)N1C[C@@H]2CN(Cc3ccoc3)CCO[C@@H]2C1 | 7.81
64 | O=C1O[C@@H]2CN(Cc3cccc(O)c3)C[C@@H]2N1CCCN1CCOCC1 | 0.476
65 | CN(C)C1(CNc2nccc(-c3cnn(C)c3)n2)CCSC1 (stereo not drawn) | -126
66 | O=C1N(CCCc2ccccc2)CCCC1(O)CN1CCC(CO)CC1 (stereo not drawn) | -10.5

Row | SMILES | cytotoxicity at 10 µM [%]
67 | CCS(=O)(=O)N1CCC(c2nccn2Cc2ccncc2)CC1 | -4
68 | CN1C(=O)CC(C(=O)O)C12CCN(Cc1ccc(F)c(Cl)c1)CC2 (stereo not drawn) | 0.998
69 | CCCc1nnc(NC2CCN(C3CCOCC3)CC2)o1 | -4.92
70 | C[C@@H]1CN(C2(C(=O)N3CCNCC3)Cc3ccccc3C2)C[C@H](C)O1 | -4.17
71 | Cc1cc(C)c(C(=O)N2CCC3(CCCNC3)C2)cc1C (stereo not drawn) | 2.52
72 | CCN1CC2(CCC1=O)CCN(Cc1cscn1)CC2 | 2.48
73 | CCOCc1nc2c(c(N3CC=CC3)n1)CCN(C1CCOCC1)CC2 | -25.2
74 | Cc1cc(N(C)CCCn2cccn2)nc(-c2cccnc2)n1 | 16.3
75 | CCCC1(CO)CCCN(Cc2ncccn2)C1 (stereo not drawn) | -1.89
76 | CCn1c(C2CCCN(Cc3ccc(F)cc3Cl)C2)nn(C)c1=O (stereo not drawn) | -2.75
77 | CCCc1n[nH]cc1C(=O)N1CCCC(c2nccn2CC2CC2)C1 (stereo not drawn) | 1.1
78 | CCn1c(N)nc2cc(C(=O)N3CCC(N4CCCC4)CC3)cnc21 | -1.56
79 | CN1CCC(c2nnc(CN3CCCC3)n2C2CC2)CC1 | -11.4
80 | COc1cnc(N2C[C@@H](CN3CCOCC3)[C@@H](CO)C2)nc1 | -9.25
81 | COc1ccccc1C1CNC(=O)c2nc(-c3cnn(C)c3)[nH]c2C1 (stereo not drawn) | -5.33
82 | CCOCC(O)CN1CCN(C(=O)c2ccccc2F)CC1 (stereo not drawn) | -2.15
83 | O=C(NCCNc1ncccn1)c1ccc(Br)cc1 | -0.628
84 | CC(C)(NCC(=O)NCC1CC1)c1ccc2c(c1)OCCO2 | -9.8
85 | Cc1ncc(CN2CCCC(c3cc(C(N)=O)[nH]n3)C2)s1 (stereo not drawn) | -27.7
86 | Cc1cccc(OCCC(=O)NCC2CN(C)CCO2)c1C (stereo not drawn) | -6.3
87 | Cc1n[nH]c(=O)c(C(=O)N2CCN(CCc3cccs3)CC2)c1C | -6.22
88 | CC(C)Cc1cc(C(=O)NCCN2CCCS2(=O)=O)[nH]n1 | -7.39

Row | SMILES | cytotoxicity at 10 µM [%]
89 | COc1cccc2cc(CNC(=O)N3CCC(C(N)=O)CC3)oc12 | -6.13
90 | CCC(C#N)NC(=O)c1cc(Br)c2c(c1)OCCO2 (stereo not drawn) | -15.7
91 | Cc1nnc(CN2CCCC(c3noc(C4CC4)n3)C2)o1 (stereo not drawn) | -16
92 | Cc1cnn(CC2CCCN2CC(=O)Nc2cc(C(C)C)no2)c1 (stereo not drawn) | 4.23
93 | CCOC(=O)N1CCC(NC(=O)Nc2cccnc2OCC)CC1 | -31.9
94 | Cc1nn(C)c(N2CCOCC2)c1CNCc1ccc(CO)c(F)c1 | -14.5
95 | Cc1oc(-c2ccco2)nc1CC(=O)N1CCC(CCO)C1 (stereo not drawn) | -2.02
96 | Cc1cc(NC(=O)CN2CCn3c(nnc3-c3ccccc3)C2)no1 | -2.38
97 | O=C(Nc1ccccn1)c1cncc(C2CCNCC2)n1 | -0.0757
98 | Cc1ccc(CN2C[C@@H]3[C@@H](C(=O)NCC(C)C)CCS(=O)(=O)[C@@H]3C2)cc1 | 0.793
99 | COCCN1CC[C@@H]2OC(COCC(=O)N3CCCC3)CC[C@@H]21 (stereo partly drawn) | -3.29
100 | CN(C)CCOCc1nnc2n1CCN(Cc1cccs1)CC2 | 9.03
101 | c1cc(CN2CCc3ncc(CN4CCOCC4)n3CC2)cs1 | -0.269
102 | Cc1ccc(N2CC3(COCCN(Cc4ccncc4)C3)OCC2=O)s1 (stereo not drawn) | 8.59
103 | CCn1nc(C)cc1C(=O)N1C[C@H]2CCC[C@@]2(COc2ccccn2)C1 | 0.529
104 | CS(=O)(=O)N1CC[C@H]2O[C@H](C(=O)NCCc3ccncc3)CC[C@H]21 | 4.41
105 | Cc1ccc(CN2CC[C@@H]3[C@@H](CO[C@H]3CN3CCN(C)CC3)C2)s1 | 7.57
106 | c1cc(CN2CCO[C@H]3[C@H](OCC4CCOCC4)CC[C@@H]32)co1 | -117
107 | O[C@@H]1CC(CNCc2ccccn2)(COc2cccnc2)C[C@@H]1O (stereo partly drawn) | -10.3
108 | CC(C)=CCN1C[C@@H]2CC[C@H]1CN(C(=O)Cn1c(C)cc(C)nc1=O)C2 | -4.36
